Assays:
[1] = biological target: T1, Toll-like receptor 9 (Mus musculus) (UniProt Q9EQU3); experiment: Activation of mouse TLR9 expressed in HEK293 cells assessed as induction of NF-kappaB activity after 18 hrs by SEAP assay; format: cell-based
T1 sequence (whole entry): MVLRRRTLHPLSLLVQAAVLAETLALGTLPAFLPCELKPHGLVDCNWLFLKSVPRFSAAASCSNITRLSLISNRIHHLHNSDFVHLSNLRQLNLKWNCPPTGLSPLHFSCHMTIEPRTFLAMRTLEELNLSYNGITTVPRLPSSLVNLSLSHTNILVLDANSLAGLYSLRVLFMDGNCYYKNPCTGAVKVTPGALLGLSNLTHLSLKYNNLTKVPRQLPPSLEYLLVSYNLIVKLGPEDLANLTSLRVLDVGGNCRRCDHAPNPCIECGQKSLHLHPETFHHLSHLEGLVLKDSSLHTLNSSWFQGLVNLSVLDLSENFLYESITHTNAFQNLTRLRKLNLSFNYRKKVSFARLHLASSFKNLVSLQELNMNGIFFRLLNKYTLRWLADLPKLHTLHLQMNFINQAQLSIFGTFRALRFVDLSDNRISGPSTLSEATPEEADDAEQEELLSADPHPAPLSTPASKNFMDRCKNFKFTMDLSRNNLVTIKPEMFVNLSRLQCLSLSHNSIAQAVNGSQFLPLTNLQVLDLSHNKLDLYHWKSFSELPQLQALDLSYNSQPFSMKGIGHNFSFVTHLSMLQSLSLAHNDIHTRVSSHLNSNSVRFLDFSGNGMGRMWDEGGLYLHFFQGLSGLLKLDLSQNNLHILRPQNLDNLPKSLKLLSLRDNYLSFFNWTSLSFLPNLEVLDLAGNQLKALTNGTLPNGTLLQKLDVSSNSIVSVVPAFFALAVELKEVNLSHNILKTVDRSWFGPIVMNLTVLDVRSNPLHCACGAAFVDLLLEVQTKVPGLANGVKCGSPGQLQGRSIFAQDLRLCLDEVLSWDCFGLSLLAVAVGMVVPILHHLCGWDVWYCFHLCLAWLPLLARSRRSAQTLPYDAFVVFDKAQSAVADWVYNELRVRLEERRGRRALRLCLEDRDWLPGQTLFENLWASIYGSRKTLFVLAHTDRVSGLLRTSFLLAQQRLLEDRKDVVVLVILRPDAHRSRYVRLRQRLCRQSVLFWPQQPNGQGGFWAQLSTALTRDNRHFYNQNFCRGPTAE
Outline: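 HEK293 cells stably expressing mouse TLR9 were grown in DMEM with 10% heat-inactivated FBS. At 80% confluence they were transiently transfected with a SEAP reporter plasmid (100 ng/well, lipofectamine) for 6 h. Medium was then replaced and agonists were added for 18 h. Supernatant SEAP was read with QuantiBlue substrate at 620-645 nm. Results are expressed as fold NF-κB activity over PBS control.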

[2] = biological target: T1, Toll-like receptor 9 (Mus musculus); experiment: Induction of TLR9-mediated IL12 production in C57BL/6 mouse spleen cells after 24 hrs by ELISA; format: cell-based
Outline: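 C57BL/6 mouse spleen cells were cultured with agonists at 0.1, 0.3, 1, 3 and 10 μg/mL for 24 h. Secreted IL-12 and IL-6 in the supernatants were measured by ELISA. Values are averages of triplicate wells from one representative of at least two independent experiments.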

[3] = biological target: T2, Toll-like receptor 9 (Homo sapiens) (UniProt Q9NR96); experiment: Induction of TLR9-mediated immune stimulation in human PBMC assessed as IL2R production at 10 ug/ml after 24 hrs by luminex multiplex assay (RVb = 0.02 +/- 0.01 ng/ml)
T2 sequence (whole entry): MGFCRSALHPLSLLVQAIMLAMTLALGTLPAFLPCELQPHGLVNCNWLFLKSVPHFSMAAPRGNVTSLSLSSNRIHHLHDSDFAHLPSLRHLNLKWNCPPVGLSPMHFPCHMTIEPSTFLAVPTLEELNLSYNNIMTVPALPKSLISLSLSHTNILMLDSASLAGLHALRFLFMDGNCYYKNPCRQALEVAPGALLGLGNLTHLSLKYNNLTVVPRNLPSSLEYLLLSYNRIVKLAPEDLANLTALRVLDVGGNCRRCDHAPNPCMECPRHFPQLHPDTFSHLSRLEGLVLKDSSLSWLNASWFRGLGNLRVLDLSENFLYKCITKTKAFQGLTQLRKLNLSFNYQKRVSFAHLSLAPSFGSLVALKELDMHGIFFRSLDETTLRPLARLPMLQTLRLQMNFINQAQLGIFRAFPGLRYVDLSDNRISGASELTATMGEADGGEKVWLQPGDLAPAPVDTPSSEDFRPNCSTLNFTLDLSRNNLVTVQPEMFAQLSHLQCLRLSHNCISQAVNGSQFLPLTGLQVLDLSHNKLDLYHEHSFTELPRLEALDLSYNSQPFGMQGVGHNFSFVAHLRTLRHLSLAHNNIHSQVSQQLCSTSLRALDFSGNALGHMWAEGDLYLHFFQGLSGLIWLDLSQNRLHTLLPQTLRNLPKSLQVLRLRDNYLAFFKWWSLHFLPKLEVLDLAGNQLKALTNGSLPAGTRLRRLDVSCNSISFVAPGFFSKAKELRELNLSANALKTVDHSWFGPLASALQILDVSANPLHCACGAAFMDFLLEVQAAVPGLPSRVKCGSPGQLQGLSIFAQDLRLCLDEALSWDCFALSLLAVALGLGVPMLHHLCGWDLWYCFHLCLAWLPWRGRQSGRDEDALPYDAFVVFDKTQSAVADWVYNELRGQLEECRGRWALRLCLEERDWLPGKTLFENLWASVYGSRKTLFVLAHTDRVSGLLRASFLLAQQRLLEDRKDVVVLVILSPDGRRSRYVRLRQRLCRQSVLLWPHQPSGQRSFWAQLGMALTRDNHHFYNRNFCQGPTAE

[4] = biological target: T2, Toll-like receptor 9 (Homo sapiens); experiment: Induction of TLR9-mediated immune stimulation in human PBMC assessed as IL6 production at 2 ug/ml after 24 hrs by luminex multiplex assay (RVb = 0.01 ng/ml)
[5] = biological target: T2, Toll-like receptor 9 (Homo sapiens); experiment: Induction of TLR9-mediated immune stimulation in human PBMC assessed as IL12 production at 2 ug/ml after 24 hrs by luminex multiplex assay (RVb = 0.00 ng/ml)
[6] = biological target: T2, Toll-like receptor 9 (Homo sapiens); experiment: Induction of TLR9-mediated immune stimulation in human PBMC assessed as MIP1alpha production at 2 ug/ml after 24 hrs by luminex multiplex assay (RVb = 0.01 ng/ml)
[7] = biological target: T2, Toll-like receptor 9 (Homo sapiens); experiment: Induction of TLR9-mediated immune stimulation in human PBMC assessed as MIP1beta production at 10 ug/ml after 24 hrs by luminex multiplex assay (RVb = 0.03 +/- 0.02 ng/ml)
[8] = biological target: T2, Toll-like receptor 9 (Homo sapiens); experiment: Induction of TLR9-mediated immune stimulation in human PBMC assessed as RANTES production at 2 ug/ml after 24 hrs by luminex multiplex assay (RVb = 0.05 +/- 0.04 ng/ml)
[9] = biological target: T2, Toll-like receptor 9 (Homo sapiens); experiment: Induction of TLR9-mediated immune stimulation in human PBMC assessed as RANTES production at 10 ug/ml after 24 hrs by luminex multiplex assay (RVb = 0.05 +/- 0.04 ng/ml)

Row | Activity [1] | Activity [2] | Activity [3] | Activity [4] | Activity [5] | Activity [6] | Activity [7] | Activity [8] | Activity [9] | SMILES
1 | Dose-dependent effect | Dose-dependent effect | 0.28 ng/mL | 0.3 ng/mL | 0.13 ng/mL | 0.05 ng/mL | 2.15 ng/mL | 0.93 ng/mL | 2.13 ng/mL | Cc1cn([C@H]2C[C@H](O[C@H]3C[C@@H](O)C[C@@H](OP(=O)(S)O[C@H]4C[C@H](n5cc(C)c(=O)[nH]c5=O)O[C@@H]4COP(=O)(S)O[C@H]4[C@@H](O)[C@H](n5ccc(N)nc5=O)O[C@@H]4COP(=O)(S)O[C@H]4C[C@H](n5cc(C)c(=O)[nH]c5=O)O[C@@H]4COP(=O)(S)O[C@H]4C[C@H](n5cc(C)c(=O)[nH]c5=O)O[C@@H]4COP(=O)(S)O[C@H]4C[C@H](n5ccc6c(=O)[nH]c(N)nc65)O[C@@H]4COP(=O)(S)O[C@H]4[C@@H](O)[C@H](n5ccc(N)nc5=O)O[C@@H]4COP(=O)(S)O[C@H]4C[C@H](n5cc(C)c(=O)[nH]c5=O)O[C@@H]4COP(=O)(S)O[C@H]4[C@@H](O)[C@H](n5cnc6c(=O)[nH]c(N)nc65)O[C@@H]4COP(=O)(S)O[C@H]4C[C@H](n5cc(C)c(=O)[nH]c5=O)O[C@@H]4COP(=O)(S)O[C@H]4[C@@H](O)[C@H](n5ccc(N)nc5=O)O[C@@H]4COP(=O)(S)O[C@H]4C[C@H](n5cc(C)c(=O)[nH]c5=O)O[C@@H]4CO)C3)[C@@H](COP(=O)(S)O[C@H]3[C@@H](O)[C@H](n4ccc(N)nc4=O)O[C@@H]3COP(=O)(S)O[C@H]3C[C@H](n4cc(C)c(=O)[nH]c4=O)O[C@@H]3COP(=O)(S)O[C@H]3C[C@H](n4cc(C)c(=O)[nH]c4=O)O[C@@H]3COP(=O)(S)O[C@H]3C[C@H](n4ccc5c(=O)[nH]c(N)nc54)O[C@@H]3COP(=O)(S)O[C@H]3[C@@H](O)[C@H](n4ccc(N)nc4=O)O[C@@H]3COP(=O)(S)O[C@H]3C[C@H](n4cc(C)c(=O)[nH]c4=O)O[C@@H]3COP(=O)(S)O[C@H]3[C@@H](O)[C@H](n4cnc5c(=O)[nH]c(N)nc54)O[C@@H]3COP(=O)(S)O[C@H]3C[C@H](n4cc(C)c(=O)[nH]c4=O)O[C@@H]3COP(=O)(S)O[C@H]3[C@@H](O)[C@H](n4ccc(N)nc4=O)O[C@@H]3COP(=O)(S)O[C@H]3C[C@H](n4cc(C)c(=O)[nH]c4=O)O[C@@H]3CO)O2)c(=O)[nH]c1=O (stereo partly drawn)
2 | Dose-dependent effect | Dose-dependent effect | 0.19 ng/mL | 0.36 ng/mL | 0.14 ng/mL | 0.05 ng/mL | 1.41 ng/mL | 0.29 ng/mL | 1.67 ng/mL | Cc1cn([C@H]2C[C@H](OCC(O)COP(=O)(S)O[C@H]3C[C@H](n4cc(C)c(=O)[nH]c4=O)O[C@@H]3COP(=O)(S)O[C@H]3[C@@H](O)[C@H](n4ccc(N)nc4=O)O[C@@H]3COP(=O)(S)O[C@H]3C[C@H](n4cc(C)c(=O)[nH]c4=O)O[C@@H]3COP(=O)(S)O[C@H]3C[C@H](n4cc(C)c(=O)[nH]c4=O)O[C@@H]3COP(=O)(S)O[C@H]3C[C@H](n4ccc5c(=O)[nH]c(N)nc54)O[C@@H]3COP(=O)(S)O[C@H]3[C@@H](O)[C@H](n4ccc(N)nc4=O)O[C@@H]3COP(=O)(S)O[C@H]3C[C@H](n4cc(C)c(=O)[nH]c4=O)O[C@@H]3COP(=O)(S)O[C@H]3[C@@H](O)[C@H](n4cnc5c(=O)[nH]c(N)nc54)O[C@@H]3COP(=O)(S)O[C@H]3C[C@H](n4cc(C)c(=O)[nH]c4=O)O[C@@H]3COP(=O)(S)O[C@H]3[C@@H](O)[C@H](n4ccc(N)nc4=O)O[C@@H]3COP(=O)(S)O[C@H]3C[C@H](n4cc(C)c(=O)[nH]c4=O)O[C@@H]3CO)[C@@H](COP(=O)(S)O[C@H]3[C@@H](O)[C@H](n4ccc(N)nc4=O)O[C@@H]3COP(=O)(S)O[C@H]3C[C@H](n4cc(C)c(=O)[nH]c4=O)O[C@@H]3COP(=O)(S)O[C@H]3C[C@H](n4cc(C)c(=O)[nH]c4=O)O[C@@H]3COP(=O)(S)O[C@H]3C[C@H](n4ccc5c(=O)[nH]c(N)nc54)O[C@@H]3COP(=O)(S)O[C@H]3[C@@H](O)[C@H](n4ccc(N)nc4=O)O[C@@H]3COP(=O)(S)O[C@H]3C[C@H](n4cc(C)c(=O)[nH]c4=O)O[C@@H]3COP(=O)(S)O[C@H]3[C@@H](O)[C@H](n4cnc5c(=O)[nH]c(N)nc54)O[C@@H]3COP(=O)(S)O[C@H]3C[C@H](n4cc(C)c(=O)[nH]c4=O)O[C@@H]3COP(=O)(S)O[C@H]3[C@@H](O)[C@H](n4ccc(N)nc4=O)O[C@@H]3COP(=O)(S)O[C@H]3C[C@H](n4cc(C)c(=O)[nH]c4=O)O[C@@H]3CO)O2)c(=O)[nH]c1=O (stereo partly drawn)

Source: ChEMBL document CHEMBL1157912, “Impact of nature and length of linker incorporated in agonists on toll-like receptor 9-mediated immune responses” (J Med Chem, 2010)
